Results taken from ChEMBL document CHEMBL4265981, “Design, synthesis, and biological evaluation of novel pan agonists of FFA1, PPARγ and PPARδ” (Eur J Med Chem, 2018).

How the values were obtained:
[1] = target: T1, Free fatty acid receptor 1 (Homo sapiens, UniProt O14842); test: Agonist activity at human FFA1 expressed in CHO cells assessed as increase in intracellular Ca2+ flux after 1 hr by Fluo4-AM dye based FLIPR assay; format: functional, cell-based
Outline: (§1)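 CHO cells stably expressing human FFA1, seeded 16 h at 37 °C, washed with HBSS, then loaded 1 h at 37 °C with Fluo 4-AM (2.5 μg/mL), 2.5 mmol/L probenecid and 0.1% fatty acid-free BSA. Intracellular Ca2+ flux read by FLIPR after compound addition at various concentrations.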

[2] = target: T2, Peroxisome proliferator-activated receptor alpha (Homo sapiens, UniProt Q07869); test: Agonist activity at human GAL4 fused PPARalpha-LBD expressed in human HepG2 cells after 18 hrs by luciferase reporter gene assay; format: cell-based
T2 sequence (Q07869 whole entry): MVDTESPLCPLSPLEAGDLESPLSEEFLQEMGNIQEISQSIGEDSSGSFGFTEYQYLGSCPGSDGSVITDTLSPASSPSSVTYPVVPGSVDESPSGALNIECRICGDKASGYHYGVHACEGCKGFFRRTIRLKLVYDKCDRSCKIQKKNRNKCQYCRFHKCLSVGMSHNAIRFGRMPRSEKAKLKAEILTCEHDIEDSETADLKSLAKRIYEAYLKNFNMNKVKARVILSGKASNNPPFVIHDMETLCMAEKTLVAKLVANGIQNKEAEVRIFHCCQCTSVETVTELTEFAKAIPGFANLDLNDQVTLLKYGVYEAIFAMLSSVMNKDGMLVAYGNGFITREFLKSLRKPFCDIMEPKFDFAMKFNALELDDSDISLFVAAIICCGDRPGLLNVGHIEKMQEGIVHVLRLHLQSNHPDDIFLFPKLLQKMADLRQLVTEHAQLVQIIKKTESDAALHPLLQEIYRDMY
Outline: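 HepG2 cells plated 1 day ahead in antibiotic-free MEM, then run by the same GAL4 protocol: pBIND-PPAR construct plus pG5Luc reporter transfection, 18 h compound exposure at various concentrations. Firefly/renilla luciferase ratio scaled between no-compound and reference-agonist controls. EC50 is the mean of three determinations.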

[3] = target: T3, Peroxisome proliferator-activated receptor gamma (Homo sapiens, UniProt P37231); test: Agonist activity at human GAL4 fused PPARgamma-LBD expressed in HEK293 cells after 18 hrs by luciferase reporter gene assay; format: cell-based
T3 sequence (P37231 whole entry): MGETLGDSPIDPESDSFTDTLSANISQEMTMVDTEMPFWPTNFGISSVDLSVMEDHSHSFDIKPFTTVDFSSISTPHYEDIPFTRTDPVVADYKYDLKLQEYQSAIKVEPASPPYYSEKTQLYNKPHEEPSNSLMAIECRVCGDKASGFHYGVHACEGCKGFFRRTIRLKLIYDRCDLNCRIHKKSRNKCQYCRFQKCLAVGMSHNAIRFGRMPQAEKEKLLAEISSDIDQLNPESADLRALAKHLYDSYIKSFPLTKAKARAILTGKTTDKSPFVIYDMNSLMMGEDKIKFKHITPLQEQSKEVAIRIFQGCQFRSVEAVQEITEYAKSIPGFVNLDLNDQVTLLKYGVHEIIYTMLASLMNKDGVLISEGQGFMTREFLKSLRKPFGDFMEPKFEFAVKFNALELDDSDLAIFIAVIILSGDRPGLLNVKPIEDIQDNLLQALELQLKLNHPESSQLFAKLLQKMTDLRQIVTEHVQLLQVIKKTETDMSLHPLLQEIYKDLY
Outline: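 HEK293 cells plated 1 day ahead in antibiotic-free DMEM, transiently transfected with pBIND-PPARγ plus pG5Luc reporter (25 ng/well each). After 24 h, compounds added at various concentrations for 18 h. Dual firefly/renilla luciferase read-out, firefly normalized to renilla. % activation scaled between no-compound control and reference agonist; EC50 is the mean of three determinations.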

[4] = target: T4, Peroxisome proliferator-activated receptor delta (Homo sapiens, UniProt Q03181); test: Agonist activity at human GAL4 fused PPARdelta-LBD expressed in HEK293 cells after 18 hrs by luciferase reporter gene assay; format: cell-based
T4 sequence (Q03181 whole entry): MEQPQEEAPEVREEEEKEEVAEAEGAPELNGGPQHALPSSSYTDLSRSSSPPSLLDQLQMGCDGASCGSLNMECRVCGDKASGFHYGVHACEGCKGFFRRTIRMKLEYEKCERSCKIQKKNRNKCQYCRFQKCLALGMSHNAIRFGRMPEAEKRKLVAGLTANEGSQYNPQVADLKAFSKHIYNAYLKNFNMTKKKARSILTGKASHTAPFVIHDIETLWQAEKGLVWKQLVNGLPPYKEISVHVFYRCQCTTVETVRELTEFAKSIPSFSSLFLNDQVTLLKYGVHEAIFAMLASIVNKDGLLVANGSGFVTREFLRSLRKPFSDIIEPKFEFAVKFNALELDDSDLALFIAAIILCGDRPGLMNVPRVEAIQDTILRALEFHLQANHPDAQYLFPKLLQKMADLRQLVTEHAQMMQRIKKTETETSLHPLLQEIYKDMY

Mus musculus [5] = test: Hypoglycemic activity in ICR mouse assessed as decrease in blood glucose AUC (0 to 120 mins) at 100 mg/kg, po administered 30 mins prior to glucose load by OGTT relative to control; format: functional; parameters: scale not given: the % may be the effect or the level left
Outline: (§2)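 Male ICR mice (18–22 g), acclimatized 1 week. Single oral dose (10, 30, 100 or 20 mg/kg) in 0.5% carboxymethylcellulose/methylcellulose vehicle, given 30 min before an oral glucose load of 3 g/kg. Blood glucose measured by test strip at −30, 0, 15, 30, 60 and 120 min. AUC0–120 min compared with vehicle.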

Mus musculus [6] = test: Hypoglycemic activity in ob/ob mouse assessed as decrease in blood glucose AUC (0 to 120 mins) at 100 mg/kg, po bid administered via gavage for 5 days starting at 30 mins prior to glucose load by OGTT relative to control; format: functional; parameters: scale not given: the % may be the effect or the level left
Outline: (§3)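 Male ob/ob mice, six weeks old, acclimatized 1 week. Dosed by gavage twice daily for 5 days with 100 or 40 mg/kg, or with 0.5% methylcellulose vehicle. OGTT on days 0 and 5: overnight fast, dose, then oral glucose 3 g/kg 30 min later. Tail-tip blood glucose by strip at −30, 0, 15, 30, 60 and 120 min. n = 6/group, mean ± SD, Student's t test.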

Mus musculus [7] = test: Hypoglycemic activity in ICR mouse assessed as decrease in plasma glucose level administered orally 30 mins prior to glucose load and measured after 120 mins by OGTT; format: functional, organism-based; outline: as §2
Mus musculus [8] = test: Hypoglycemic activity in ob/ob mouse assessed as decrease in blood glucose AUC (0 to 120 mins) at 100 mg/kg, po bid administered via gavage 30 mins prior to glucose load by OGTT relative to control; format: functional; parameters: scale not given: the % may be the effect or the level left; outline: as §3
Mus musculus [9] = test: Hypoglycemic activity in ICR mouse assessed as decrease in blood glucose AUC (0 to 120 mins) at 30 mg/kg, po administered 30 mins prior to glucose load by OGTT relative to control; format: functional; parameters: scale not given: the % may be the effect or the level left; outline: as §2
Mus musculus [10] = test: Hypoglycemic activity in ICR mouse assessed as decrease in blood glucose AUC (0 to 120 mins) at 10 mg/kg, po administered 30 mins prior to glucose load by OGTT relative to control; format: functional; parameters: scale not given: the % may be the effect or the level left; outline: as §2
Mus musculus [11] = test: Hypoglycemic activity in ob/ob mouse assessed as decrease in blood glucose AUC (0 to 120 mins) at 40 mg/kg, po bid administered via gavage 30 mins prior to glucose load by OGTT relative to control; format: functional; parameters: scale not given: the % may be the effect or the level left; outline: as §3
Mus musculus [12] = test: Hypoglycemic activity in ICR mouse assessed as decrease in blood glucose AUC (0 to 120 mins) at 20 mg/kg, po administered 30 mins prior to glucose load by OGTT relative to control; format: functional; parameters: scale not given: the % may be the effect or the level left; outline: as §2
Mus musculus [13] = test: Hypoglycemic activity in ob/ob mouse assessed as decrease in blood glucose AUC (0 to 120 mins) at 40 mg/kg, po bid administered via gavage for 5 days starting at 30 mins prior to glucose load by OGTT relative to control; format: functional; parameters: scale not given: the % may be the effect or the level left; outline: as §3
[14] = target: T1, Free fatty acid receptor 1; test: Agonist activity at FFA1 (unknown origin); format: functional; outline: as §1

T1 sequence (O14842 whole entry): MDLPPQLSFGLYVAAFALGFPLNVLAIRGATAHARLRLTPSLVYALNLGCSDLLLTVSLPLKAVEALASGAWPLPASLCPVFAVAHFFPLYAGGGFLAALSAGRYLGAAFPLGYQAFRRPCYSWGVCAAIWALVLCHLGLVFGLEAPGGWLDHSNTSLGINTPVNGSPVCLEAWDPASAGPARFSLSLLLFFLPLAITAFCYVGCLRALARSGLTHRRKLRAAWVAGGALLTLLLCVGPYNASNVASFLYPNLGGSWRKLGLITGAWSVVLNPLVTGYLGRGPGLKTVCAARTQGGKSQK

Row | Structure (SMILES) | EC50 [1] [µM] | EC50 [2] [µM] | EC50 [3] [µM] | EC50 [4] [µM] | other results
1 | Cc1ccc(OCCCOc2ccc3c(c2)OCC3CC(=O)O)cc1 (stereo unspecified) | 7.62 | > 10 | 1.81 | 1.95 | 
2 | Cc1cc(OCCCOc2cccc(Cl)c2)ccc1OCC(=O)O | > 10 | > 10 | 1.54 | 1.73 | 
3 | O=C(O)COc1ccc(OCCCOc2cccc(Cl)c2)cc1F | 8.45 | > 10 | 3.17 | 3.35 | 
4 | CC(C)(C)c1cccc(OCCOc2ccc3c(c2)OCC3CC(=O)O)c1 (stereo unspecified) | 3.85 | > 10 | 2.03 | 9.57 | 
5 | Cc1cccc(OCCCOc2ccc3c(c2)OCC3CC(=O)O)c1 (stereo unspecified) | 3.59 | > 10 | 1.75 | 2.42 | 
6 | Cc1cc(OCCCOc2ccc(-c3ccccc3)cc2)ccc1OCC(=O)O | > 10 | 5.26 | 4.56 | 1.52 | 
7 | O=C(O)CC1COc2cc(OCCCOc3ccccc3)ccc21 (stereo unspecified) | > 10 | > 10 | 5.26 | 3.26 | 
8 | O=C(O)C[C@@H]1COc2cc(OCCCOc3cccc(Cl)c3)ccc21 | 2.38 | > 10 | 1.43 | 1.75 | Activity (Mus musculus [5]): 18.6%; Activity (Mus musculus [6]): 17.3%; Activity (Mus musculus [7]): Dose-dependent effect; Activity (Mus musculus [8]): 7.6%; Activity (Mus musculus [9]): 8.1%; Activity (Mus musculus [10]): 1.1%
9 | O=C(O)CC1COc2cc(OCCCOc3cccc(-c4ccccc4)c3)ccc21 (stereo unspecified) | 2.76 | > 10 | 1.85 | 5.49 | 
10 | O=C(O)C[C@@H]1CCc2cc(OCCCOc3ccccc3)ccc21 | > 10 | > 10 | > 10 | 0.17 | 
11 | CC(C)(C)c1cccc(OCCCOc2ccc3c(c2)OCC3CC(=O)O)c1 (stereo unspecified) | 3.02 | > 10 | 1.75 | 4.84 | 
12 | O=C(O)CC1COc2cc(OCCOc3ccccc3)ccc21 (stereo unspecified) | > 10 | > 10 | 7.75 | 7.93 | 
13 | O=C(O)CC1COc2cc(OCCCOc3cccc(Cl)c3)ccc21 (stereo unspecified) | 3.07 | > 10 | 1.69 | 2.16 | 
14 | Cc1ccccc1OCCCOc1ccc2c(c1)OCC2CC(=O)O (stereo unspecified) | > 10 | > 10 | 2.02 | 1.93 | 
15 | Cc1cc(OCCCS(C)(=O)=O)cc(C)c1-c1cccc(COc2ccc3c(c2)OC[C@H]3CC(=O)O)c1 |  |  |  |  | Activity (Mus musculus [11]): 13.1%; Activity (Mus musculus [12]): -26.9%; Activity (Mus musculus [13]): 20.2%
16 | O=C(O)CC1COc2cc(OCCCOc3ccc(-c4ccccc4)cc3)ccc21 (stereo unspecified) | 4.26 | 7.31 | 2.97 | 1.98 | 
17 | [2H]C([2H])(Cc1ccc(OCCCOc2cccc(Cl)c2)cc1)C(=O)O | 3.28 | > 10 | 1.92 | 4.56 | 
18 | O=C(O)CC1COc2cc(OCCCOc3ccccc3F)ccc21 (stereo unspecified) | > 10 | > 10 | 2.67 | 2.09 | 
19 | O=C(O)CC1COc2cc(OCCCOc3cccc(Br)c3)ccc21 (stereo unspecified) | 3.45 | > 10 | 1.67 | 2.37 | 
20 | O=C(O)CS(=O)(=O)c1ccc(OCCCOc2cccc(Cl)c2)cc1 | > 10 | > 10 | > 10 | > 10 | 
21 | CC#C[C@@H](CC(=O)O)c1ccc(OCCCOc2cccc(Cl)c2)cc1 |  |  |  |  | EC50 [14]: 0.01 µM
